Test results: paper PMC4415852 (Cancer cell, 2015)

How the values were obtained:
[1] = tested on: MV4;11 human leukemia cells expressing MLL-AF4; assay: Long term viability study in MV4; format: cell-based; conditions: MV4;11, at day 10, first treatment phase
Summary of the method: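 Cycle of 10 days exposure to test compound at several concentrations, 10 days wash-out without compound, then 10 further days of re-treatment. Viable cell numbers were normalized to the DMSO control. Values are means of duplicates ± SD. The day-10 read-out is taken from the first exposure phase.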

menin = biological target: T1, menin (Homo sapiens, UniProt O00255); assay: Isothermal Titration Calorimetry, binding to menin; conditions: in words
T1 sequence (O00255 1-610): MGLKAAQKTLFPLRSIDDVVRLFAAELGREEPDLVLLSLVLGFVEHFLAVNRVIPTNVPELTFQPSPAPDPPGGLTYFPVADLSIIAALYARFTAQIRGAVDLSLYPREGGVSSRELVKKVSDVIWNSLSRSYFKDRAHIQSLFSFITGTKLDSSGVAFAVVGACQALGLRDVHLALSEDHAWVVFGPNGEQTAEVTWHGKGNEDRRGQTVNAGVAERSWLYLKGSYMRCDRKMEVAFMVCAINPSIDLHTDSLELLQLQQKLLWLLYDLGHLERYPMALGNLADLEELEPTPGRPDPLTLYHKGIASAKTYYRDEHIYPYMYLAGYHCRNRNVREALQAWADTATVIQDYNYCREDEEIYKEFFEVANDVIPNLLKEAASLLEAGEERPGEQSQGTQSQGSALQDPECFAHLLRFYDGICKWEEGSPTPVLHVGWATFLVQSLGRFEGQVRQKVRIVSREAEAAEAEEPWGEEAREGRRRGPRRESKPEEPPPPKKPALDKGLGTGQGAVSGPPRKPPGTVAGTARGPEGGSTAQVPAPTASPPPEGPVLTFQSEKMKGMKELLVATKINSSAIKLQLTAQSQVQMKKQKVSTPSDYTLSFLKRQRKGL

[2] = tested on: murine bone marrow cells (BMC) transformed with the MLL-AF9 oncogene; assay: MTT cell viability assay, MLL-AF9 transformed BMCs; format: cell-based; conditions: read-out: half-maximal growth inhibitory concentration (GI50); after 7 days of treatment
Summary of the method: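 Leukemia cells were plated and exposed to a test compound titration or 0.25% DMSO at 37 °C for 7 days. On day 4, media was changed, viable cell numbers were reset to the starting density and compound was re-supplied. Viability was read by MTT absorbance at 570 nm from titration curves. n = 4, mean ± SD.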

[3] = tested on: MV4;11 human MLL leukemia cells; conditions: for inhibition of tumor growth: once daily i.p., MI-503 60 mg/kg, MI-463 35 mg/kg, in words
[4] = biological target: T2, menin-MLL-AF9 interaction (Homo sapiens, UniProt O00255); assay: Co-immunoprecipitation in HEK293 cells transfected with MLL-AF9; format: cell-based; conditions: at sub-micromolar concentrations
T2 sequence (O00255 1-610): T1 sequence (O00255 1-610)

[5] = tested on: control AML patient samples; format: cell-based, human; conditions: except at the highest concentration (6 μM) in the AML-9571 sample
Summary of the method: (§1)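 Primary cells (peripheral blood mononuclear, thawed) were pre-cultured 24 hr in RPMI-1640 with 10% FBS, 1% penicillin/streptomycin, 10 ng/mL human IL-3 and 10 ng/mL IL-6 plus SCF. They were then plated in duplicate at 7.5–15 × 10^4 cells in cytokine-supplemented methylcellulose containing test compound or DMSO. Incubation was 14 days at 37 °C, 5% CO2, followed by iodonitrotetrazolium chloride staining. Colony counts were normalized to DMSO; mean ± SD, n = 2.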

[6] = tested on: BMCs transformed with the Hoxa9/Meis1 oncogenes (HM-2); assay: MTT cell viability assay, Hoxa9/Meis1 transformed BMCs; format: cell-based, murine; conditions: HM-2 BMCs, 7 days
Summary of the method: (§2)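 Cells were plated with test compound or 0.25% DMSO and kept at 37 °C for 7 days. At day 4 the media was changed, viable cell numbers were reset to the starting density and compound was re-added. Read-out was MTT with absorbance at 570 nm, from titration curves. Mean ± SD, n = 4. Non-MLL lines were HL-60, NB4 and Jurkat; murine bone marrow cells were Hoxa9/Meis1-transformed.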

[7] = Pharmacokinetic studies in mice; format: in vivo; conditions: single intravenous or oral dose
[8] = tested on: human leukemia cell lines without MLL translocations; assay: MTT assay, human leukemia cell lines without MLL translocations; format: cell-based; conditions: in words
Summary of the method: as §2

[9] = tested on: MLL leukemia patient samples; assay: Methylcellulose colony forming assay, MLL leukemia primary patient samples; format: cell-based, human; conditions: at submicromolar or low micromolar concentrations, 14 days
Summary of the method: as §1

MLL-AF9 leukemia = assay: Bone marrow transplantation model of murine MLL-AF9 leukemia; format: in vivo; conditions: for increase of median survival: MI-463 50 mg/kg, MI-503 80 mg/kg, twice daily oral gavage, 10 days
[10] = Tolerability in normal C57BL/6 mice; format: in vivo; conditions: 10 days, twice daily oral gavage
Summary of the method: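 Normal C57BL/6 mice received test compound or vehicle by oral gavage twice daily for 10 days, the same regimen as the leukemia survival studies. Body weight, organ weight and tissue damage were assessed afterwards.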

[11] = tested on: MLL leukemia patient samples; assay: Cell viability assay in primary MLL leukemia patient samples; format: cell-based, human; conditions: 7 days of treatment, in words
Summary of the method: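 Primary AML cells (mononuclear cells from peripheral blood, isolated by density gradient and red cell lysis, frozen in 10% DMSO) were exposed to test compound or 0.25% DMSO vehicle for 7 days. Stains were anti-human CD45, CD34 and CD38, then Annexin V and 7-AAD, with ≥2 × 10^5 events per sample by flow cytometry. Annexin V/7-AAD double negative cells counted as viable, shown as % of DMSO. Blasts were hCD45+. Mean ± SD, n = 2.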

Metabolic stability = format: in vitro ADME; conditions: in words

| metabolic stability (Metabolic stability) | SMILES | GI50 [1] [µM] | binding affinity to menin (menin) | GI50 [2] [µM] | reduction in MV4;11 tumor volume ([3]; 60 mg/kg once daily i.p.) | inhibition of tumor growth [3] | inhibition of the menin-MLL-AF9 interaction [4] | effect on colony formation [5] | effect on cell growth inhibition [6] | oral bioavailability [7] | growth suppressive activity [8] | reduction in colony number [9] | increase of median survival (MLL-AF9 leukemia) | body weight, organ weight, tissue damage [10] | effect on cell growth and blast population [11] | body weight loss / tolerability (MLL-AF9 leukemia; MLL-AF9 leukemia mice, 10 days of treatment, twice daily p.o.) |
| --- | --- | --- | --- | --- | --- | --- | --- | --- | --- | --- | --- | --- | --- | --- | --- | --- |
|  | Cc1c(CN2CCC(Nc3ncnc4sc(CC(F)(F)F)cc34)CC2)ccc2c1cc(C#N)n2Cc1cn[nH]c1 [MI-503] | 0.2 | low nanomolar | 0.22 | over 80% | strong inhibition | effectively inhibit | little effect | no effect | 75% | only a minimal effect | over 50% | ~ 45% | no decrease in body weight, organ weight or tissue damage |  |  |
|  | Cc1c(CN2CCC(Nc3ncnc4sc(CC(F)(F)F)cc34)CC2)ccc2[nH]c(C#N)cc12 [MI-463] |  |  |  |  | strong inhibition |  | little effect | no effect | ~ 45% | only a minimal effect | over 50% | ~ 70% | no decrease in body weight, organ weight or tissue damage | marked decrease | no significant body weight loss |
| very poor | CC1(C)CN=C(N2CCN(c3ncnc4sc(CC(F)(F)F)cc34)CC2)S1 [MI-2-2] |  |  |  |  |  |  |  |  |  |  |  |  |  |  |  |
